# Laboratory results: ChEMBL document CHEMBL1127047, “10,5-(Iminomethano)-10,11-dihydro-5H-dibenzo[a,d]cycloheptene and derivatives. Potent PCP receptor ligands” (J Med Chem, 1993)
# pIC50: −log10 of the molar value. Where “and” joins values, the source holds several entries; their conditions need not be identical. Identical values can stand only once.
# How the values were obtained:
# Glutamate NMDA receptor = test: Inhibition of [3H]MK-801 binding to the PCP receptor site in guinea pig brain homogenate; type: tissue-based
# [1] = In vitro neuroprotection against glutamate-induced toxicity at 5 uM using rat hippocampal cell cultures at 0 uM of glutamate; type: functional, Hippocampus
# Summary of the method: (§1)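 Dissociated hippocampal cultures from 1–3 day postnatal Sprague–Dawley rats, papain-dissociated and treated with 5 μM cytosine arabinoside. Blind, coded test. In HEPES-buffered salt solution (pH 7.4, 32–34 °C), cultures got a 5 min preincubation with 1 μM glycine plus compound, then 5 min with glycine, compound and glutamate. Next day, 0.4% Trypan Blue; surviving cells in the grid were counted by phase contrast and expressed as % of highest count.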
# [2] = In vitro neuroprotection against glutamate-induced toxicity at 5 uM using rat hippocampal cell cultures at 300 uM of glutamate; type: functional, Hippocampus; summary of the method: as §1
# [3] = In vitro neuroprotection against glutamate-induced toxicity at 5 uM using rat hippocampal cell cultures at 30 uM of glutamate; type: functional, Hippocampus; summary of the method: as §1
# [4] = In vitro neuroprotection against glutamate-induced toxicity at 5 uM using rat hippocampal cell cultures at 1000 uM of glutamate; type: functional, Hippocampus; summary of the method: as §1
# [5] = In vitro neuroprotection against glutamate-induced toxicity at 5 uM using rat hippocampal cell cultures at 3 uM of glutamate; type: functional, Hippocampus; summary of the method: as §1
# [6] = In vitro neuroprotection against glutamate-induced toxicity at 5 uM using rat hippocampal cell cultures at 100 uM of glutamate; type: functional, Hippocampus; summary of the method: as §1
# [7] = In vitro neuroprotection against glutamate-induced toxicity at 5 uM using rat hippocampal cell cultures at 10 uM of glutamate; type: functional, Hippocampus; summary of the method: as §1
# [8] = In vitro neuroprotection against glutamate-induced toxicity at 10 uM using rat hippocampal cell cultures at 10 uM of glutamate; type: functional, Hippocampus; summary of the method: as §1
# [9] = In vitro neuroprotection against glutamate-induced toxicity at 10 uM using rat hippocampal cell cultures at 300 uM of glutamate; type: functional, Hippocampus; summary of the method: as §1
# [10] = In vitro neuroprotection against glutamate-induced toxicity at 10 uM using rat hippocampal cell cultures at 0 uM of glutamate; type: functional, Hippocampus; summary of the method: as §1
# [11] = In vitro neuroprotection against glutamate-induced toxicity at 10 uM using rat hippocampal cell cultures at 30 uM of glutamate; type: functional, Hippocampus; summary of the method: as §1
# [12] = In vitro neuroprotection against glutamate-induced toxicity at 10 uM using rat hippocampal cell cultures at 1000 uM of glutamate; type: functional, Hippocampus; summary of the method: as §1
# [13] = In vitro neuroprotection against glutamate-induced toxicity at 10 uM using rat hippocampal cell cultures at 100 uM of glutamate; type: functional, Hippocampus; summary of the method: as §1
# [14] = In vitro neuroprotection against glutamate-induced toxicity at 10 uM using rat hippocampal cell cultures at 3 uM of glutamate; type: functional, Hippocampus; summary of the method: as §1
compound,measurement,setting,value
COc1ccc2c(c1)C1CN(C)C2Cc2ccc(Br)cc21 (stereo not given),pIC50,Glutamate NMDA receptor,6.19
CC12CNC(Cc3ccccc31)c1ccccc12 (stereo not given),pIC50,Glutamate NMDA receptor,6.92
Nc1ccc2c(c1)C1CNC(C2)c2ccccc21 (stereo not given),pIC50,Glutamate NMDA receptor,6.31
Cc1ccc2c(c1)C1CNC(C2)c2ccccc21 (stereo not given),pIC50,Glutamate NMDA receptor,6.97
c1ccc(CN2CC3c4ccccc4CC2c2ccccc23)nc1 (stereo not given),pIC50,Glutamate NMDA receptor,< 5.00
O=[N+]([O-])c1ccc2c(c1)C1CNC(C2)c2ccccc21 (stereo not given),pIC50,Glutamate NMDA receptor,5.37
COc1ccc2c(c1)C1CNC2Cc2ccc(Cl)cc21 (stereo not given),pIC50,Glutamate NMDA receptor,6.95
CC(=O)N1CC2c3cc([N+](=O)[O-])ccc3CC1c1ccccc12 (stereo not given),pIC50,Glutamate NMDA receptor,< 5.00
COc1ccc2c(c1)C1CNC(C2)c2ccccc21 (stereo not given),pIC50,Glutamate NMDA receptor,6.77
Brc1ccc2c(c1)C1CNC(C2)c2ccccc21 (stereo not given),pIC50,Glutamate NMDA receptor,7.29
CN1CC2c3cc(Br)ccc3CC1c1ccccc12 (stereo not given),pIC50,Glutamate NMDA receptor,5.98
COc1ccc2c(c1)C1CNC2Cc2ccc(Br)cc21 (stereo not given),pIC50,Glutamate NMDA receptor,6.94
Ic1ccc2c(c1)C1CNC(C2)c2ccccc21 (stereo not given),pIC50,Glutamate NMDA receptor,6.80
[N-]=[N+]=Nc1ccc2c(c1)C1CNC(C2)c2ccccc21 (stereo not given),pIC50,Glutamate NMDA receptor,6.30
CN(C)CCCN1CC2c3ccccc3CC1c1ccccc12 (stereo not given),pIC50,Glutamate NMDA receptor,4.92
Clc1ccc2c(c1)C1CNC2Cc2ccccc21 (stereo not given),pIC50,Glutamate NMDA receptor,6.16
CC(C)N1CC2c3ccccc3CC1c1ccccc12 (stereo not given),pIC50,Glutamate NMDA receptor,5.73
c1ccc(-c2ccc3c(c2)C2CNC(C3)c3ccccc32)cc1 (stereo not given),pIC50,Glutamate NMDA receptor,6.38
COc1ccc2c(c1)C1CNC2Cc2ccccc21 (stereo not given),pIC50,Glutamate NMDA receptor,6.48
Fc1ccc2c(c1)C1CNC(C2)c2ccc(F)cc21 (stereo not given),pIC50,Glutamate NMDA receptor,7.29
CC(=O)N1CC2c3ccccc3CC1c1ccccc12 (stereo not given),pIC50,Glutamate NMDA receptor,< 5.00
c1ccc2c(c1)CC1NCC2c2ccccc21 (racemic),Neuroprotection,[1],99.1%
same,Neuroprotection,[2],39.9%
same,Neuroprotection,[3],71.5%
same,Neuroprotection,[4],25.5%
same,Neuroprotection,[5],85.3%
same,Neuroprotection,[6],61.3%
same,Neuroprotection,[7],76.6%
"c1ccc2c(c1)CC1NCC2c2ccccc21 (single isomer, unassigned; (+))",Neuroprotection,[1],93.6%
same,Neuroprotection,[2],57.2%
same,Neuroprotection,[3],73.3%
same,pIC50,Glutamate NMDA receptor,7.42 and 8.38
same,Neuroprotection,[4],40.5%
same,Neuroprotection,[5],68.8%
same,Neuroprotection,[6],73.9%
same,Neuroprotection,[7],76.3%
"Fc1ccc2c(c1)C1CNC(C2)c2ccccc21 (single isomer, unassigned; (+))",pIC50,Glutamate NMDA receptor,7.81
"CN1CC2c3ccccc3CC1c1ccccc12 (single isomer, unassigned; (+))",Neuroprotection,[1],91%
same,Neuroprotection,[8],90%
same,Neuroprotection,[9],56.6%
same,Neuroprotection,[10],97.8%
same,Neuroprotection,[2],58.7%
same,Neuroprotection,[11],92.1%
same,Neuroprotection,[3],62.7%
same,pIC50,Glutamate NMDA receptor,6.08
same,Neuroprotection,[4],23.3%
same,Neuroprotection,[5],74.7%
same,Neuroprotection,[6],59.9%
same,Neuroprotection,[12],53.3%
same,Neuroprotection,[13],84%
same,Neuroprotection,[14],93.6%
same,Neuroprotection,[7],65%
"Fc1ccc2c(c1)C1CNC(C2)c2ccccc21 (single isomer, unassigned; (-))",pIC50,Glutamate NMDA receptor,6.27
c1ccc2c(c1)CC1NCC2c2ccccc21 (stereo in doubt; 3),pIC50,Glutamate NMDA receptor,7.23
Clc1ccc2c(c1)C1CNC(C2)c2ccccc21 (stereo in doubt; 13c),pIC50,Glutamate NMDA receptor,7.15
Fc1ccc2c(c1)C1CNC(C2)c2ccccc21 (stereo in doubt; 13e),pIC50,Glutamate NMDA receptor,7.53
Clc1ccc2c(c1)C1CNC(C2)c2ccccc21 (stereo in doubt; (+)-13c),pIC50,Glutamate NMDA receptor,7.49
Clc1ccc2c(c1)C1CNC(C2)c2ccccc21 (stereo in doubt; (-)-13c),pIC50,Glutamate NMDA receptor,6.03
C[C@]12N[C@H](Cc3ccccc31)c1ccccc12 [DIZOCILPINE],Neuroprotection,[1],97.5%
same,Neuroprotection,[2],90.3%
same,Neuroprotection,[3],95.5%
same,Neuroprotection,[4],88.4%
same,Neuroprotection,[5],98.3%
same,Neuroprotection,[6],93.9%
same,Neuroprotection,[7],94.7%
